Results on 95 molecules are retold here after ChEMBL document CHEMBL4513216, “Probing the Open Global Health Chemical Diversity Library for Multistage-Active Starting Points for Next-Generation Antimalarials” (ACS Infect Dis, 2020).

The series can be described thus: Toxicity liver stage against HepG2, at 10uM. The series is classed as cell-based. Set-up: test concentration 10 uM, cell line HepG2-A16-CD81EGFP. The conditions noted are these: human, HepG2-A16-CD81EGFP cells; read-out: INHIBITION
The gist of the method:
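Uninfected HepG2-A16-CD81EGFP cells, 3 × 10^3 per well, 1536-well, plated on prespotted compound at 10 μM final, parasite-free screening media added to match infected plates; puromycin 10 μM positive, DMSO 0.5% negative; run in parallel with 48 h PbLuc assay at 37 °C, 5% CO2; viability by CellTiter-Glo luminescence, normalized to controls.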
As for `CC(NC(=O)NCCCN1CCCC1=O)c1nncn1C` (stereo not given), the cytotoxicity at 10 µM was -3.08%.
The figure for `O=C(c1ccc[nH]1)N(Cc1ccc(O)cc1)CC1CC1` is 8.43%; for `CCC(CNC(=O)c1nc(=O)[nH][nH]1)Oc1ccccc1C(F)(F)F` (stereo not given) it is 1.45%.
The figure for `Cc1noc(C)c1C[S+]([O-])Cc1cn2cccc(C)c2n1` (stereo not given) is 2.14%.
The figure for `Cc1cc(C(=O)N(CC(=O)O)CC(C)C)ccc1F` is -6.07%; for `c1cnc(N2CCO[C@H]3[C@H](OCc4cccnc4)CC[C@@H]32)nc1` it is -5.05%.
For `Cc1cc(F)cc(S(=O)(=O)Nc2noc(C)n2)c1`, the cytotoxicity at 10 µM was 3.11%.
Turning to `O=C(c1cccc(F)c1)N1CCC2(CC1)CC(N1CCOCC1)C2`, the cytotoxicity at 10 µM is -8.02%.
The same measure for `CO[C@H]1C[C@@H](O)C12CCN(Cc1nc(C(F)(F)F)no1)CC2`: -4.7%.
The same measure for `COCC(=O)N1CCC2(COCc3c(C)nc(N(C)C)nc32)C1` (stereo not given): 9.09%; for `Cc1cccc(C(C(=O)N(C)Cc2cc(C)no2)N(C)C)c1` (stereo not given): 4.94%.
The same measure for `CC(=O)NCC1CCN(C(=O)CCOc2ccc(C(C)C)cc2)CC1`: -11.6%.
With `CN(Cc1cn2c(n1)CN(Cc1ccc(F)cc1)CC2)Cc1ccco1`, the cytotoxicity at 10 µM is -77%.
The figure for `CN(CCCc1cnn(C)c1)C(=O)C1CCC(=O)N(C2CCCC2)C1` (stereo not given) is 5.89%; for `Cc1nc(C2CCCN(C(=O)Cn3ccccc3=O)C2)sc1C` (stereo not given) it is 1.5%; for `Cc1ccc(NC(=O)c2cnc(N3CCN(C)CC3)nc2C)cc1C` it is -7.8%.
Regarding `CS(=O)(=O)N1CCC2(CC1)CC(NCc1ccco1)c1ccccc12` (stereo not given), the cytotoxicity at 10 µM was -110%.
Consider `O=C(NCCc1ccccc1)N1CC[C@@H]2CNS(=O)(=O)[C@@H]2CC1`, for which the cytotoxicity at 10 µM is -5.12%.
The figure for `Cc1nc(CN2CCCC(NCc3ccc4ccccc4c3)C2)no1` (stereo not given) is -0.375%; for `Cc1nc(CCNC(=O)NC2CCN(c3ncccn3)CC2)cs1` it is -11.8%.
Turning to `Cc1nc(COC[C@@H]2CC[C@H]3NCC[C@H]3O2)cs1`, the cytotoxicity at 10 µM was -3.15%.
The same measure for `Cc1nc(CN2C(=O)CC[C@@H]3[C@H]2CCN3C(=O)C2CCOCC2)cs1`: -81.3%; for `CCC[C@@H]1CN(C(=O)c2cc3ccccc3s2)C[C@H]1NS(C)(=O)=O`: -9.53%; for `Cc1cnn(C2CCCN(C(=O)CCCOc3cccc(F)c3)C2)c1` (stereo not given): 6.71%.
Consider `NC(=O)c1ccc(N2CCN(Cc3ccc(F)cc3Cl)CC2)nn1`, for which the cytotoxicity at 10 µM amounted to 62.6%.
The figure for `Cc1ccccc1C(=O)NC[C@@H]1CCN(C(=O)c2cscn2)C[C@H]1O` is -52.2%; for `Cc1csc(C2(NCc3nc(-c4ccco4)oc3C)CCCC2)n1` it is 7.2%.
The figure for `O=C(NCCn1cccn1)c1ccn(-c2cccc(F)c2)n1` is -4.58%; for `CCOC(=O)N1CCN(Cc2ccc(OCc3nccn3C)cc2)CC1` it is -9.34%; for `CC(C)CN1CCN(C)C2(CCN(c3nccs3)CC2)C1=O` it is -5.4%.
The same measure for `N#Cc1ccc(CS(=O)(=O)NC(=O)c2ccc3c(c2)COC3)cc1`: 3.65%.
For `CN(Cc1cn2c(n1)CN(C(N)=O)CC2)Cc1ccco1`, the cytotoxicity at 10 µM is -5.67%.
As to `CC(C)N1CCC(NC(=O)c2cn(-c3ccc(F)cc3)nn2)C1` (stereo not given), the cytotoxicity at 10 µM is -5.05%.
Consider `COC(=O)C(c1cc(F)ccc1F)N(C)C(=O)c1cccnc1O` (stereo not given), for which the cytotoxicity at 10 µM was -0.289%.
On to `N#CCCN1CCC(=Cc2ccccc2)CC1`, for which the cytotoxicity at 10 µM is -2.75%.
The figure for `O=C(O)c1ccccc1-c1ccc(CN2CCC(CO)C2)cn1` (stereo not given) is -1.79%.
The same measure for `COC1CCN(S(=O)(=O)N2C[C@H](c3ccccc3)[C@@H](N)C2)CC1`: 11.8%; for `CC1CCN(S(=O)(=O)c2cccn(CC(=O)NC(C)(C)C)c2=O)CC1`: 0.00219%; for `CC(C)c1ncc2c(n1)CN(Cc1nc(-c3cccs3)no1)CC2`: -7.91%.
The same measure for `CC(C)c1ocnc1C(=O)N1CC(=O)Nc2cccnc21`: 1.56%; for `CN(C)[C@@H]1CCN(C(=O)c2ccccn2)[C@H]1Cc1ccncc1`: -63.6%; for `CN1CCOC(C(=O)Nc2nc(-c3ccccc3F)n[nH]2)C1` (stereo not given): 8.65%.
Consider `CSCCN(C)C(=O)C1(c2ccc(F)cc2F)CCOCC1`, for which the cytotoxicity at 10 µM turned out to be 0.53%.
The figure for `Cc1cccc2c1nc1n2[C@@H](CNC(=O)C2CCOCC2)COC1` is -1.47%; for `CCc1ccc(Cn2nccc2NC(=O)C2CCS(=O)(=O)C2)cc1` (stereo not given) it is -1.32%.
On to `CC(C)c1nccn1CCCNC(=O)c1ccc(N(C)C)nc1`, for which the cytotoxicity at 10 µM is 15.7%.
The figure for `Cc1cc(CS(=O)(=O)C(C)c2ccc(F)cc2)on1` (stereo not given) is -0.0986%.
As to `Cc1cc(C)n(CC2CN(c3ncnc4[nH]ccc34)CCO2)n1` (stereo not given), the cytotoxicity at 10 µM was -6.88%.
In the case of `O=C(c1cccnc1)N1CCCC2(COCCN(c3ccccc3)C2)C1` (stereo not given), the cytotoxicity at 10 µM is 2.17%.
Regarding `COCc1nc(CNc2cccc(-c3csc(C)n3)c2)cs1`, the cytotoxicity at 10 µM is 1.98%.
As for `Cc1csc(C(C)(C)NCCNS(C)(=O)=O)n1`, the cytotoxicity at 10 µM amounted to 4.61%.
The figure for `COc1ccc2nnc(CCC(=O)Nc3nc4c(s3)CCC4)n2n1` is -4.8%.
The same measure for `N#Cc1cccc(S(=O)(=O)NC(=O)C2CC(c3ccccc3)=NO2)c1` (stereo not given): 1.85%; for `Clc1cccnc1N1CCC(NCc2cccc3cn[nH]c23)C1` (stereo not given): 13.7%.
Turning to `O=C(N1CCOCC1)[C@@]12CCO[C@@H]1CCN(C1CCC1)C2`, the cytotoxicity at 10 µM was found to be 3.33%.
The figure for `COc1ccc(C2=CCN(C(=O)CN(C)S(C)(=O)=O)CC2)cc1` is -3.99%; for `COc1cccc(CC(=O)N2CCC(Cc3nnc(SC)n3C)CC2)c1` it is -40.2%; for `Cc1cnn(CC2CCCN2C(=O)c2nccc3ccccc23)c1` (stereo not given) it is -2.14%.
The same measure for `Cc1cccc(C(=O)N2CC[C@@H]3CN(c4ncccn4)CCO[C@@H]3C2)c1`: -71.6%; for `CN1N=C(C(=O)N(Cc2ccco2)C2CC2)CCC1=O`: -2.62%.
On to `COc1nccnc1N1CCC(C(=O)O)(n2ccc(C(C)(C)C)n2)CC1`, for which the cytotoxicity at 10 µM was -4.05%.
The figure for `COc1cc(N(C)Cc2cc(C(C)(C)C)n[nH]2)ncn1` is -11.1%; for `Cc1csc(N2CCN(Cc3cscn3)CC2C)n1` (stereo not given) it is 16%; for `CN(C)C(=O)COCc1nnc2n1CCN(Cc1ccoc1)C2` it is 8.49%.
Turning to `Cc1cc(C(=O)N2C[C@H](C(C)C)[C@@H](N(C)C)C2)cs1`, the cytotoxicity at 10 µM was -0.421%.
The same measure for `COc1cccc(F)c1-c1nc2c([nH]1)c(C1CC1)nn2C`: 0.271%; for `Cc1nc(C2CCCN(C(=O)CCCn3cccn3)C2)no1` (stereo not given): -3.84%; for `Cc1cc(C[C@@H]2CCC[C@H]2NCc2ccccc2C(F)(F)F)on1`: 2.8%.
The figure for `CCn1ncc(-c2cc(C(F)F)nc3sc(C(N)=O)c(N)c23)c1C` is 10.3%; for `CCOc1nc2cnccc2n(CC(=O)NCc2ccco2)c1=O` it is -8.84%.
The figure for `CCn1cc(C2CCN(Cc3ccnc(N(C)C)c3)CC2)cn1` is 11%.
On to `CC(C)c1nc(C2CCCN2CCc2ccncc2)no1` (stereo not given), for which the cytotoxicity at 10 µM was -10.8%.
The same measure for `O=S(=O)(N1CCCCC1)N1CCOC2(CCCC2)C1`: -3.73%.
`O=C(NCCNc1ncccn1)c1scnc1Cl`: the cytotoxicity at 10 µM is -3.11%.
The figure for `CCCOCC(=O)N1CCCC(c2nnc(CN3CCCCC3)n2C)C1` (stereo not given) is -2.34%.
The figure for `O=C1CCCN1Cc1nnc2n1CCN(Cc1ccccn1)CC2` is -9.87%; for `O=C(Nc1cccn(Cc2ccccc2)c1=O)c1ccncc1F` it is 14.8%; for `CC(C)S(=O)(=O)C(C)C(=O)NCc1cccc(N2CCCCC2=O)c1` (stereo not given) it is -7.91%.
Take `Cc1ccc(N2CCCC(NCc3nc(C)c(C)o3)C2)nn1` (stereo not given): the cytotoxicity at 10 µM was -3.18%.
Take `CN(C)c1ccc(C(=O)Nc2ccn(CCc3ccncc3)n2)cn1`: the cytotoxicity at 10 µM is -12.7%.
The same measure for `COCCN1CCc2ncnc(-c3ccccc3)c2CC1`: 9.99%; for `CC1(Cc2ccc(Cl)cc2)Cc2cc(CCC(=O)O)ccc2O1` (stereo not given): 2.79%; for `Cc1cnn(CCCNC(=O)N2CCCCC(N3CCCC3)C2)c1` (stereo not given): -5.97%.
The figure for `Cc1cccc(CN2CC[C@H]3OCC[C@@]3(C(=O)N3CCOCC3)C2)n1` is -1.49%; for `CCc1nnc(CN2CCCCC2Cn2cncn2)o1` (stereo not given) it is -1.1%.
The figure for `O=C1CC[C@H]2[C@H](CCN2c2ccccn2)N1CC1CCOCC1` is -36.4%; for `Cc1nccn1CC1CCCN1S(=O)(=O)Cc1cccc(C#N)c1` (stereo not given) it is -20.7%; for `COCCC1COC2(CCN(C(=O)c3ccccc3)CC2)C1` (stereo not given) it is -87.5%.
On to `COc1ccc(OC2CCN(C(=O)C(C)Cn3cccn3)CC2)cc1` (stereo not given), for which the cytotoxicity at 10 µM came out at 5.43%.
The same measure for `CCN(CCO)C(=O)c1cc(Cn2c(C)nc3ccccc32)[nH]n1`: 8.51%; for `C[C@H]1C[C@H]2CN(C(=O)c3ccncn3)CC[C@H]2O1`: -20.9%; for `Cc1c(Cl)c(C(=O)NC(C)CN2CCOCC2)nn1C` (stereo not given): -1.77%.
The same measure for `COCCNC(=O)C1CN(Cc2nccs2)Cc2ccnn2C1` (stereo not given): -72.7%.
The figure for `O=C(O)c1cc(-c2cn[nH]c2)cc(S(=O)(=O)N2CCSCC2)c1` is -8.26%.
For `C=C(C)COc1ccccc1C(=O)NCCc1cc(O)nc(C)n1`, the cytotoxicity at 10 µM is -0.355%.
